Test results reported in article PMC3597129 (The Journal of antimicrobial chemotherapy, 2008).
Read-outs that look alike come from different tables or passages of the source. Values belong to the compound of their own block, whether it stands above or below them.

How the values were obtained:
[1] = 2NN study, cited from earlier work
[2] = Population pharmacokinetic model fitted to each study site separately; assay type: in vivo, human; conditions: split model, 1600/100 mg once daily; for Population predictions CL/F / Population predictions V/F: typical 70 kg male
Method in brief: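 UK sampling: pre-dose to 12 h (24 h if once daily). Thailand: pre-dose to 24 h, 10–15 g fat meal. Plasma from heparinized blood was frozen at −70°C and assayed by HPLC-MS/MS or HPLC-UV. Nonlinear mixed-effects modelling used FO estimation; individual estimates were Bayesian post hoc.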

[3] = for Individual predictions V/F / Population predictions V/F: 1600/100 mg once daily; for Population predictions V/F: typical 70 kg male
[4] = healthy volunteers, Phase I studies; cited from earlier work

SMILES: Cc1ccnc2c1NC(=O)c1cccnc1N2C1CC1 [nevirapine]
higher clearance compared with Thai and South African individuals ([1]; South American HIV patients): ~ 11% | higher clearance compared with Thai and South African individuals ([1]; Western HIV patients): ~28%

Individual predictions CL/F ([2]; Thailand): 22.8 L/h | Individual predictions V/F ([2]; Thailand): 184.1 L | Population predictions CL/F ([2]; Thailand): 26.7 L/h | Population predictions V/F ([2]; Thailand): 245.9 L | Individual predictions CL/F ([2]; UK): 79.4 L/h | Individual predictions V/F ([2]; UK): 278.8 L | Population predictions CL/F ([2]; UK): 89.0 L/h | Population predictions V/F ([2]; UK): 313.5 L | Individual predictions CL/F ([2]; Uganda): 59.0 L/h | Individual predictions V/F ([2]; Uganda): 400.2 L | Population predictions CL/F ([2]; Uganda): 49.8 L/h | Population predictions V/F ([2]; Uganda): 421.0 L | observed trough concentrations below target (MEC 0.1 mg/L), number ([3]; both, human, in vivo): 65 | decrease in F ([3]; fasted state compared with standardized meal): ~ 40% | D1 (duration of zero-order input) ([3]; full model): 3.08 h | IIV CL/F ([3]; full model): 41.4% | IIV D1 ([3]; full model): 17.8% | IIV V/F ([3]; full model): 41.6% | IIV lag-time ([3]; full model): 46.8% | IOV CL/F ([3]; full model): 57.3% | IOV V/F ([3]; full model): 37.3% | Lag-time ([3]; full model): 0.57 h | Residual error additive ([3]; full model): 0.26 mg/L | Residual error proportional ([3]; full model): 34.3% | V/F ([3]; full model, 1000/100 mg bid evening dose): 545 L | V/F ([3]; full model, 1000/100 mg bid morning dose): 324 L | V/F ([3]; full model, 1600/100 mg qd): 324 L | V/F ([3]; full model, 1600/100 mg qd Thailand): 379 L | V/F ([3]; full model, 1600/100 mg qd Uganda): 332 L | V/F ([3]; full model, 2000/100 mg qd): 324 L | Individual predictions V/F ([3]; full model, Thailand): 195.4 L | Population predictions V/F ([3]; full model, Thailand): 371.1 L | Individual predictions V/F ([3]; full model, UK): 272.9 L | Population predictions V/F ([3]; full model, UK): 317.2 L | Individual predictions V/F ([3]; full model, Uganda): 521.2 L | Population predictions V/F ([3]; full model, Uganda): 325.1 L | increase in F ([3]; high-fat meal (66 g fat) compared with standardized meal): ~ 80%
SMILES: CC(C)(C)NC(=O)[C@@H]1C[C@@H]2CCCC[C@@H]2CN1C[C@@H](O)[C@H](Cc1ccccc1)NC(=O)[C@H](CC(N)=O)NC(=O)c1ccc2ccccc2n1 [saquinavir]
bioavailability F [4]: 0.039
